According to ChEMBL document CHEMBL3124932, “Design, synthesis and evaluation of genistein-O-alkylbenzylamines as potential multifunctional agents for the treatment of Alzheimer's disease” (Eur J Med Chem, 2014):
The source made the active and inactive calls.

Biological target: T1, Acetylcholinesterase (Rattus norvegicus, UniProt P37136)
T1 sequence (P37136 whole entry): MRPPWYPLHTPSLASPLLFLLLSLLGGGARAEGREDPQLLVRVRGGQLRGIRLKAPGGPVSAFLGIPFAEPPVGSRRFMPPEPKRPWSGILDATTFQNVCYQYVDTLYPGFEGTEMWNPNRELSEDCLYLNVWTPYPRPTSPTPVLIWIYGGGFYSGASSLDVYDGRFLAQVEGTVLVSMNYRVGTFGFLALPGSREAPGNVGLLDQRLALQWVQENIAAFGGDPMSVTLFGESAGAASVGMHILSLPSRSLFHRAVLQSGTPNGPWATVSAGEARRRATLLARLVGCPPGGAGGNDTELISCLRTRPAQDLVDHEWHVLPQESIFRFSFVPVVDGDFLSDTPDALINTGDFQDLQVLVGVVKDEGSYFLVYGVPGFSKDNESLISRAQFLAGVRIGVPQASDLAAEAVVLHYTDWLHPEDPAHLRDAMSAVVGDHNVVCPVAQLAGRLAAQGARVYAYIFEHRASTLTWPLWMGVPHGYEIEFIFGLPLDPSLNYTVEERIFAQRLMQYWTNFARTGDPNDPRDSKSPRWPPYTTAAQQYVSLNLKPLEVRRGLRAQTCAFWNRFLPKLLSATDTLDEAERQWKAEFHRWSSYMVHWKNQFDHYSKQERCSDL
Experiment: Inhibition of rat cortex homogenate AchE using acetylthiocholine iodide as substrate after 15 mins by Ellman's method

With `CN(CCCOc1cc(O)c2c(=O)c(-c3ccc(O)cc3)coc2c1)Cc1ccccc1` as the compound, how does the IC50 read?
Its IC50 is 36.3 µM.

With `COc1ccccc1CN(C)CCCOc1ccc(-c2coc3cc(O)cc(O)c3c2=O)cc1` as the compound, how does the IC50 read?
Its IC50 is 37.4 µM.

For `CCN(CCCCCCOc1ccc(-c2coc3cc(O)cc(O)c3c2=O)cc1)Cc1ccccc1OC`, which IC50 is on record?
The IC50 was 1.69 µM.

Which IC50 does the source give for `CCN(CCCOc1cc(O)c2c(=O)c(-c3ccc(O)cc3)coc2c1)Cc1ccccc1OC` here?
The IC50 was 0.47 µM.

For `CN(CCCCCCOc1ccc(-c2coc3cc(O)cc(O)c3c2=O)cc1)Cc1ccccc1`, which IC50 is on record?
The IC50 was 3.54 µM.

Which IC50 does the source give for `CCN(CCCOc1ccc(-c2coc3cc(O)cc(O)c3c2=O)cc1)Cc1ccccc1OC` here?
The IC50 was 16 µM.

Which IC50 does the source give for `COc1ccccc1CN(C)CCCCCCOc1ccc(-c2coc3cc(O)cc(O)c3c2=O)cc1` here?
Its IC50 is 5.62 µM.

Which IC50 does the source give for `COc1ccccc1CN(C)CCCCOc1cc(O)c2c(=O)c(-c3ccc(O)cc3)coc2c1` here?
Its IC50 is 5.55 µM.

Which IC50 does the source give for `CCN(CCCCCCOc1ccc(-c2coc3cc(O)cc(O)c3c2=O)cc1)Cc1ccccc1` here?
Its IC50 is 38.4 µM.

Which IC50 does the source give for `COc1ccccc1CN(C)CCCCCCOc1cc(O)c2c(=O)c(-c3ccc(O)cc3)coc2c1` here?
The IC50 was 3.19 µM.

For `COc1ccccc1CN(C)CCCCOc1ccc(-c2coc3cc(O)cc(O)c3c2=O)cc1`, which IC50 is on record?
Its IC50 is 5.31 µM.

For `CN(CCCOc1ccc(-c2coc3cc(O)cc(O)c3c2=O)cc1)Cc1ccccc1`, which IC50 is on record?
The IC50 was 49.3 µM.

Biological target: Acetylcholinesterase (Homo sapiens, UniProt P22303)
Sequence (P22303 whole entry): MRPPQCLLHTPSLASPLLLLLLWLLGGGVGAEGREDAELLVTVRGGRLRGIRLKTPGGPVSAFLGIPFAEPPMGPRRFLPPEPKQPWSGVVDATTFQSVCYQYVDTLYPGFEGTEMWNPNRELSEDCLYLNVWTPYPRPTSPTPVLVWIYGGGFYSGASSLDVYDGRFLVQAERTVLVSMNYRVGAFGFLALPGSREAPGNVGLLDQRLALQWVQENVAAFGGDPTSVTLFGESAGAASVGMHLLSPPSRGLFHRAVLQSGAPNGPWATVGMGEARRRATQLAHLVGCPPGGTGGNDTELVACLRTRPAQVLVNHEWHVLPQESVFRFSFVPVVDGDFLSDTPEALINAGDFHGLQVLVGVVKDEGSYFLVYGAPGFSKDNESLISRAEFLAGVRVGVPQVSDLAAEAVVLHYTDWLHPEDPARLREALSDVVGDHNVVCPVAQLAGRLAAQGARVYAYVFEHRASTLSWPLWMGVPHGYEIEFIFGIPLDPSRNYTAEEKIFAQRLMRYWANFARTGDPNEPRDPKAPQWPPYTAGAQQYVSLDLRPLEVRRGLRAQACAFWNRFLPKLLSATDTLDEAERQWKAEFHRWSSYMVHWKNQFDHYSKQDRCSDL
Experiment: Inhibition of human erythrocytes AchE using acetylthiocholine iodide as substrate at 50 uM after 15 mins by Ellman's method
In short: (§1)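 Modified Ellman assay with purified eel or human erythrocyte AChE (0.05 U/mL final) in phosphate buffer pH 8.0. Compound and enzyme incubated 15 min at 37 °C with acetylthiocholine iodide, then DTNB added; absorbance read at 412 nm. IC50 is the concentration giving 50% inhibition. Assays in triplicate, 3 independent experiments; "no active" means under 5% inhibition at 50 µM.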

Which inhibition does the source give for `O=c1c(-c2ccc(O)cc2)coc2cc(O)cc(O)c12` here?
Its inhibition is under 5%.

Biological target: Amyloid-beta precursor protein (Homo sapiens) (UniProt P05067)
Sequence (P05067 whole entry): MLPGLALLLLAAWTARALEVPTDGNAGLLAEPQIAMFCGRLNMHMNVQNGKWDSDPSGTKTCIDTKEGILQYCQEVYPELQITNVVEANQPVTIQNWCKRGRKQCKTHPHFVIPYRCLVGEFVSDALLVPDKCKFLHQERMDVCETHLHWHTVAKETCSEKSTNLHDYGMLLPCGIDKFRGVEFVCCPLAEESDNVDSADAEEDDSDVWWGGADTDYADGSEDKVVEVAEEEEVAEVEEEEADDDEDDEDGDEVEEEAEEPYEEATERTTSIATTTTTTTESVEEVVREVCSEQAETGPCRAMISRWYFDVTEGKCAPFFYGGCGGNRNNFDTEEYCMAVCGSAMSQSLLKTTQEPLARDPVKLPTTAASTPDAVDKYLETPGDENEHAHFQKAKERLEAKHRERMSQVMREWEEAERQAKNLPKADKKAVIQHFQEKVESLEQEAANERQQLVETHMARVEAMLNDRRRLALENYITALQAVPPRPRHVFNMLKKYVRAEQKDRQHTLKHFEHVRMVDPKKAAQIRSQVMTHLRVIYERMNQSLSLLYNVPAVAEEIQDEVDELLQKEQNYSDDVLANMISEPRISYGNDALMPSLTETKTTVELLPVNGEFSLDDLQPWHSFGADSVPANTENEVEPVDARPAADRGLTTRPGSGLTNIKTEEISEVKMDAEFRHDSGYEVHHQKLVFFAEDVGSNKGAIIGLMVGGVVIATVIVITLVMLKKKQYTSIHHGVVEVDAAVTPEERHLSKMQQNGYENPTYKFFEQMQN
Experiment: Inhibition of Cu2+-induced amyloid beta (1 to 42) (unknown origin) aggregation at 25 uM after 24 hrs by thioflavin T fluorescence method
In short: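 Aβ1-42 (25 µM final, HFIP-pretreated) with an equimolar amount of Cu2+ (25 µM) in HEPES pH 6.6 with 150 mM NaCl. Incubated with or without compound (10–35 µM final) 24 h at 37 °C. ThT in glycine-NaOH pH 8.5 added, fluorescence ex 446/em 490 nm. DMSO 12.5% final. Percent inhibition relative to no-inhibitor wells; triplicate, mean of 3 independent experiments.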

For `COc1cc(/C=C/C(=O)CC(=O)/C=C/c2ccc(O)c(OC)c2)ccc1O`, which inhibition is on record?
Its inhibition is 64%.

Biological target: T2, Acetylcholinesterase (Rattus norvegicus) (UniProt P37136)
T2 sequence (whole entry): T1 sequence (P37136 whole entry)
Experiment: Inhibition of rat cortex homogenate AchE using acetylthiocholine iodide as substrate at 50 uM after 15 mins by Ellman's method
In short: (§2)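 Modified Ellman assay in phosphate buffer pH 7.4. Enzyme sources: AChE from 5% rat cortex homogenate, preincubated 5 min with iso-OMPA to block BuChE; BuChE from 25% rat serum. Substrates were acetylthiocholine or butyrylthiocholine iodide. Compounds incubated 15 min at 37 °C, then DTNB added; A405 read. IC50 derived; triplicate, 3 independent experiments; "no active" means under 5% inhibition at 50 µM.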

Which inhibition does the source give for `O=c1c(-c2ccc(O)cc2)coc2cc(O)cc(O)c12` here?
The inhibition was under 5%.

Biological target: Acetylcholinesterase (Electrophorus electricus) (UniProt O42275)
Sequence (O42275 24-633 limits assumed): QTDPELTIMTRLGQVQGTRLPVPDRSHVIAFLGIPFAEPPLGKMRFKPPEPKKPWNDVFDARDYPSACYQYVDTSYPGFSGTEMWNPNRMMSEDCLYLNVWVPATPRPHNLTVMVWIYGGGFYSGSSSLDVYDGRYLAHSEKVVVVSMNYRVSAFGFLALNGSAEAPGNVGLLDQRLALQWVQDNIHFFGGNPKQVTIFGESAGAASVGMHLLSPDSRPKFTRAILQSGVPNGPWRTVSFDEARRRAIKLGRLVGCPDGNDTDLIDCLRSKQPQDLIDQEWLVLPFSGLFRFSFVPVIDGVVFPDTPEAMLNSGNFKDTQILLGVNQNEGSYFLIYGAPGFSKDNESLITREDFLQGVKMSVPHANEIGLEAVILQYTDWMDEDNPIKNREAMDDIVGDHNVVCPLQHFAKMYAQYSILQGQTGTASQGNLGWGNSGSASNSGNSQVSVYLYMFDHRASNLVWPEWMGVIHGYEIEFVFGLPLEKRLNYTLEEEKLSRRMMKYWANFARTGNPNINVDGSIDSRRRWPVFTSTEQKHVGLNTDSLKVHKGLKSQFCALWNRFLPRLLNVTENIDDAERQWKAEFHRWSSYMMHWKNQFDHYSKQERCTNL
Experiment: Inhibition of electric eel AchE using acetylthiocholine iodide as substrate at 50 uM after 15 mins by Ellman's method
In short: as §1

For `O=c1c(-c2ccc(O)cc2)coc2cc(O)cc(O)c12`, which inhibition is on record?
Its inhibition is under 5%.

Tested on: Mus musculus
Experiment: Cognition enhancing effect against scopolamine-induced memory deficit in Kunming mouse assessed as increase in latency time at 5 mg/kg, po administered 1 hr before training followed by scopolamine challenge for 7 days measured after 24 hrs by step-down passive avoidance test
Format: functional, organism-based
Design: dose 5 mg/kg
In short: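 Kunming mice (18–22 g, six weeks old, either sex), 10 per group. Drug in vegetable oil given orally 1 h before training, with scopolamine (3 mg/kg i.p., in 0.9% saline) 30 min later. Behavioural testing one day after 7 days of treatment. Training: 0.5 mA, 2 s foot shock on stepping down from a block. Step-down latency measured 24 h later, 300 s cut-off. Mean ± SEM.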

For `COc1cc2c(cc1OC)C(=O)C(CC1CCN(Cc3ccccc3)CC1)C2` (stereo not drawn), which Activity is on record?
The Activity was “Active”.

Biological target: Butyrylcholinesterase (Rattus norvegicus) (UniProt Q9JKC1)
Sequence (Q9JKC1 as listed by the source): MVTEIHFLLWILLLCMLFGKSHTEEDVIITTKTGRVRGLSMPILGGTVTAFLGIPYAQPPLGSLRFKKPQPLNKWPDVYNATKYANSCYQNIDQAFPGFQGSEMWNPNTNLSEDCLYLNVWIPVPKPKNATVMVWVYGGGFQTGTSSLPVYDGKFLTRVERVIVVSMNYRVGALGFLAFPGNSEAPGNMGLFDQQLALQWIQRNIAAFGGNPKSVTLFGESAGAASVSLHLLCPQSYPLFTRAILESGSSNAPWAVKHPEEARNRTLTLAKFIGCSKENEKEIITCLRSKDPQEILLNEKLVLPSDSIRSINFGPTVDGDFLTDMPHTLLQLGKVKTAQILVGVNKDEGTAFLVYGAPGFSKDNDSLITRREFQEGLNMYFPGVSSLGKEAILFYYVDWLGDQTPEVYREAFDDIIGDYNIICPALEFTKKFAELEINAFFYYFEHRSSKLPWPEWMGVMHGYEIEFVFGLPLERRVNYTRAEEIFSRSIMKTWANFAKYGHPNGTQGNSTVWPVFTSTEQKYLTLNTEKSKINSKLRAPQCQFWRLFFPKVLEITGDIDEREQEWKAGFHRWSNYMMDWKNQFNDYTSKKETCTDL
Experiment: Inhibition of rat serum BuChE using butyrylthiocholine iodide as substrate at 50 uM after 15 mins by Ellman's method
In short: as §2

For `O=c1c(-c2ccc(O)cc2)coc2cc(O)cc(O)c12`, which inhibition is on record?
Its inhibition is under 5%.

For `CN(CCCOc1cc(O)c2c(=O)c(-c3ccc(O)cc3)coc2c1)Cc1ccccc1`, which inhibition is on record?
Its inhibition is 7.4%.

Which inhibition does the source give for `COc1ccccc1CN(C)CCCOc1ccc(-c2coc3cc(O)cc(O)c3c2=O)cc1` here?
The inhibition was under 5%.

Which inhibition does the source give for `CCN(CCCCCCOc1ccc(-c2coc3cc(O)cc(O)c3c2=O)cc1)Cc1ccccc1OC` here?
Its inhibition is under 5%.

For `CCN(CCCOc1cc(O)c2c(=O)c(-c3ccc(O)cc3)coc2c1)Cc1ccccc1OC`, which inhibition is on record?
The inhibition was under 5%.

Which inhibition does the source give for `CN(CCCCCCOc1ccc(-c2coc3cc(O)cc(O)c3c2=O)cc1)Cc1ccccc1` here?
The inhibition was 7.7%.

For `CCN(CCCOc1ccc(-c2coc3cc(O)cc(O)c3c2=O)cc1)Cc1ccccc1OC`, which inhibition is on record?
Its inhibition is 17.6%.

With `COc1ccccc1CN(C)CCCCCCOc1ccc(-c2coc3cc(O)cc(O)c3c2=O)cc1` as the compound, how does the inhibition read?
The inhibition was under 5%.

With `COc1ccccc1CN(C)CCCCOc1cc(O)c2c(=O)c(-c3ccc(O)cc3)coc2c1` as the compound, how does the inhibition read?
The inhibition was under 5%.

For `CCN(CCCCCCOc1ccc(-c2coc3cc(O)cc(O)c3c2=O)cc1)Cc1ccccc1`, which inhibition is on record?
The inhibition was under 5%.

For `COc1ccccc1CN(C)CCCCCCOc1cc(O)c2c(=O)c(-c3ccc(O)cc3)coc2c1`, which inhibition is on record?
Its inhibition is under 5%.

For `COc1ccccc1CN(C)CCCCOc1ccc(-c2coc3cc(O)cc(O)c3c2=O)cc1`, which inhibition is on record?
The inhibition was 9.7%.

Which inhibition does the source give for `CN(CCCOc1ccc(-c2coc3cc(O)cc(O)c3c2=O)cc1)Cc1ccccc1` here?
Its inhibition is under 5%.

Tested on: not listed separately
Experiment: Antioxidant activity assessed as trolox equivalent of APPH-induced radical scavenging activity at 1 to 10 uM preincubated for 15 mins followed by AAPH challenge measured every minute for 90 minutes by ORAC fluorescence assay
Format: functional
In short: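 ORAC-FL in phosphate buffer pH 7.4. Samples (1–10 µM) preincubated with fluorescein (150 nM final) 15 min at 37 °C, then AAPH (12 mM final) added. Fluorescence (ex 485/em 535 nm) read each minute for 90 min. Net AUC over blank converted to Trolox equivalents using a 1–8 µM Trolox curve. Duplicates, at least 3 independent assays.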

For `O=c1c(-c2ccc(O)cc2)coc2cc(O)cc(O)c12`, which Activity is on record?
The Activity was 5.

For `CN(CCCOc1cc(O)c2c(=O)c(-c3ccc(O)cc3)coc2c1)Cc1ccccc1`, which Activity is on record?
Its Activity is 0.89.

Which Activity does the source give for `COc1ccccc1CN(C)CCCOc1ccc(-c2coc3cc(O)cc(O)c3c2=O)cc1` here?
The Activity was 0.62.

With `CCN(CCCCCCOc1ccc(-c2coc3cc(O)cc(O)c3c2=O)cc1)Cc1ccccc1OC` as the compound, how does the Activity read?
The Activity was 0.38.

For `CCN(CCCOc1cc(O)c2c(=O)c(-c3ccc(O)cc3)coc2c1)Cc1ccccc1OC`, which Activity is on record?
Its Activity is 1.02.

With `CN(CCCCCCOc1ccc(-c2coc3cc(O)cc(O)c3c2=O)cc1)Cc1ccccc1` as the compound, how does the Activity read?
Its Activity is 0.3.

With `CCN(CCCOc1ccc(-c2coc3cc(O)cc(O)c3c2=O)cc1)Cc1ccccc1OC` as the compound, how does the Activity read?
The Activity was 0.64.

Which Activity does the source give for `COc1ccccc1CN(C)CCCCCCOc1ccc(-c2coc3cc(O)cc(O)c3c2=O)cc1` here?
Its Activity is 0.4.

For `COc1ccccc1CN(C)CCCCOc1cc(O)c2c(=O)c(-c3ccc(O)cc3)coc2c1`, which Activity is on record?
The Activity was 1.56.

For `CCN(CCCCCCOc1ccc(-c2coc3cc(O)cc(O)c3c2=O)cc1)Cc1ccccc1`, which Activity is on record?
The Activity was 0.29.

Which Activity does the source give for `COc1ccccc1CN(C)CCCCCCOc1cc(O)c2c(=O)c(-c3ccc(O)cc3)coc2c1` here?
The Activity was 2.7.

Which Activity does the source give for `COc1ccccc1CN(C)CCCCOc1ccc(-c2coc3cc(O)cc(O)c3c2=O)cc1` here?
The Activity was 1.1.

With `CN(CCCOc1ccc(-c2coc3cc(O)cc(O)c3c2=O)cc1)Cc1ccccc1` as the compound, how does the Activity read?
The Activity was 0.46.
